From ChEMBL document CHEMBL4257518, “Inhibition of O-GlcNAc transferase (OGT) by peptidic hybrids” (Medchemcomm, 2018)
pIC50: −log10 of the molar value. The source made the active and inactive calls. The rule behind the calls is not given here. Side chains are listed from the residue outwards. Peptide text beside a SMILES is read from it. * marks the point of attachment. X3 = O=c1ccn([C@@H]2O[C@H](COCCOCCN*)[C@@H](O)[C@H]2O)c(=O)[nH]1; X2 = O=c1ccn([C@@H]2O[C@H](COCCN*)[C@@H](O)[C@H]2O)c(=O)[nH]1; X1 = O=c1ccn([C@@H]2O[C@H](CN*)[C@@H](O)[C@H]2O)c(=O)[nH]1; X4 = O=C(c1cc(=O)[nH]c2ccccc12)*; 4Amb = NCc1ccc(C(=O)O)cc1

Target: T1, UDP-N-acetylglucosamine--peptide N-acetylglucosaminyltransferase 110 kDa subunit (Homo sapiens) (UniProt O15294)
T1 sequence (whole entry): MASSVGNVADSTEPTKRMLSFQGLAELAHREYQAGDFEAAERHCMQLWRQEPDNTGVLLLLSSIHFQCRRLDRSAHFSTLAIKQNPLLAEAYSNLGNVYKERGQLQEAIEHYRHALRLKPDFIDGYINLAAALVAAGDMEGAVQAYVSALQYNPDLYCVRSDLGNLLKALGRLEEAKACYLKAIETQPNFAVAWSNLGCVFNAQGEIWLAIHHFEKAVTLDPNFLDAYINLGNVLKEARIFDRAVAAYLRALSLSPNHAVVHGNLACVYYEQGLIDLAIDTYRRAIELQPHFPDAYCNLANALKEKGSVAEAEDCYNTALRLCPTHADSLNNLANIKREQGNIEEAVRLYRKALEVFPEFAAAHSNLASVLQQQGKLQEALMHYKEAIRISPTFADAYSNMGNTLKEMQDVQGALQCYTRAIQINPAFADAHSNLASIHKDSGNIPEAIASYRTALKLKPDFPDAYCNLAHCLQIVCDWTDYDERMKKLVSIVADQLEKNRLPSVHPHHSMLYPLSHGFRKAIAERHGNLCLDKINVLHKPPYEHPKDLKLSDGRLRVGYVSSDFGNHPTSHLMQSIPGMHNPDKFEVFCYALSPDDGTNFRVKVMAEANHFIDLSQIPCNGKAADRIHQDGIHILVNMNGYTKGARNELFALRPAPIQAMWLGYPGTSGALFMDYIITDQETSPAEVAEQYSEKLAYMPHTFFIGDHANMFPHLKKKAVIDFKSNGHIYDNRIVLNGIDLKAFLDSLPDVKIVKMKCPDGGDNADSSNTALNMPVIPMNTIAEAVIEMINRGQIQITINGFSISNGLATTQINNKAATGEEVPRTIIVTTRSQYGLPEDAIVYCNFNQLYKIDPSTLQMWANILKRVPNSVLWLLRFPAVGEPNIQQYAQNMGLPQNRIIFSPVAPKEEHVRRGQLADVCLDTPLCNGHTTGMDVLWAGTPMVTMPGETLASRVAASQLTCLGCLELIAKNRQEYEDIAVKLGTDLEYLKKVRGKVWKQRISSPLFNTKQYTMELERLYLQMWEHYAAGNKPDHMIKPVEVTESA
Experiment: Inhibition of OGT (unknown origin) at 1 mM using UDP-GlcNAc as substrate measured after 2 hrs by UDP-Glo luminescence assay relative to control
Outline: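 Single-point OGT inhibition at 1 mM, read by UDP-Glo glycosyltransferase assay (UDP released from UDP-GlcNAc donor).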

inhibition	Compound
90%	O=C(O)CCNC(=O)c1ccc(NC(=O)c2cc(=O)[nH]c3ccccc23)cc1
90%	O=C(O)c1cc(O)nc2ccccc12
90%	CCOC(=O)C1CCC(CNC(=O)c2cc(=O)[nH]c3ccccc23)CC1 (stereo unspecified)
90%	O=C(O)CCNC(=O)c1cc(=O)[nH]c2ccccc12
90%	CC(C)(C)OC(=O)CCNC(=O)c1cc(=O)[nH]c2ccccc12
90%	Nc1ccccc1CNC(=O)c1cc(=O)[nH]c2ccccc12
90%	O=C(NCc1ccccc1Cl)c1cc(O)nc2ccccc12
90%	O=C(O)CNC(=O)c1cc(=O)[nH]c2ccccc12
90%	O=C(O)CCCNC(=O)c1cc(=O)[nH]c2ccccc12
90%	O=C(NCC1CCC(C(=O)O)CC1)c1cc(=O)[nH]c2ccccc12 (stereo unspecified)

More lines, now with the values behind:

Compound	inhibition
O=C(O)c1ccc(CNC(=O)c2cc(=O)[nH]c3ccccc23)cc1	90%
CCNC(=O)CCNC(=O)c1ccc(NC(=O)c2cc(=O)[nH]c3ccccc23)cc1	90%
CCOC(=O)c1ccc(CNC(=O)c2cc(=O)[nH]c3ccccc23)cc1	90%
CCOC(=O)CCCNC(=O)c1cc(=O)[nH]c2ccccc12	90%
CC(C)(C)OC(=O)CNC(=O)c1cc(=O)[nH]c2ccccc12	90%
COc1ccc(CNC(=O)c2cc(=O)[nH]c3ccccc23)cc1	90%
NS(=O)(=O)c1ccc(CNC(=O)c2cc(O)nc3ccccc23)cc1	90%
O=C(NCc1ccccc1)c1cc(O)nc2ccccc12	90%
Nc1ccc(CNC(=O)c2cc(=O)[nH]c3ccccc23)cc1	90%
CCc1nnc(NC(=O)c2cc(=O)[nH]c3ccccc23)s1	90%
O=C(NCc1ccc2c(c1)OCCO2)c1cc(=O)[nH]c2ccccc12	90%
COc1ccc(CNC(=O)c2cc(=O)[nH]c3ccccc23)cc1OC	90%

Target: T2, UDP-N-acetylglucosamine--peptide N-acetylglucosaminyltransferase 110 kDa subunit (Homo sapiens, UniProt O15294)
T2 sequence (O15294 whole entry): T1 sequence (whole entry)
Experiment: Inhibition of OGT (unknown origin) using UDP-GlcNAc as substrate measured after 2 hrs by UDP-Glo luminescence assay

pIC50	Compound
3.93	CC(C)[C@H](NC(=O)[C@@H](N)CS)C(=O)N[C@H](C(=O)N1CCC[C@H]1C(=O)N[C@H](C(=O)N[C@@H](CCCCNC(=O)c1ccc(CNC(=O)c2cc(=O)[nH]c3ccccc23)cc1)C(=O)N[C@H](C(=O)N[C@@H](C)C(N)=O)[C@@H](C)O)C(C)C)[C@@H](C)O (H-CVTPVK([4Amb-X4])TA-NH2)
< 3.00	CC(C)[C@H](NC(=O)[C@@H](N)CS)C(=O)N[C@H](C(=O)N1CCC[C@H]1C(=O)N[C@H](C(=O)N[C@@H](CCC(=O)NCCOC[C@H]1O[C@@H](n2ccc(=O)[nH]c2=O)[C@H](O)[C@@H]1O)C(=O)N[C@H](C(=O)N[C@@H](C)C(N)=O)[C@@H](C)O)C(C)C)[C@@H](C)O (H-CVTPVE(X2)TA-NH2)
3.71	H-RVPSAQS-NH2
< 3.00	CC(C)[C@H](NC(=O)[C@@H](N)CCCNC(=N)N)C(=O)N1CCC[C@H]1C(=O)N[C@@H](CO)C(=O)N[C@@H](CCC(=O)NC[C@H]1O[C@@H](n2ccc(=O)[nH]c2=O)[C@H](O)[C@@H]1O)C(=O)N[C@@H](CCC(N)=O)C(=O)N[C@@H](CO)C(N)=O (H-RVPSE(X1)QS-NH2)
< 3.00	CC(C)[C@H](NC(=O)[C@@H](N)CCCNC(=N)N)C(=O)N1CCC[C@H]1C(=O)N[C@@H](CO)C(=O)N[C@@H](CCC(=O)NCCOC[C@H]1O[C@@H](n2ccc(=O)[nH]c2=O)[C@H](O)[C@@H]1O)C(=O)N[C@@H](CCC(N)=O)C(=O)N[C@@H](CO)C(N)=O (H-RVPSE(X2)QS-NH2)
3.31	CC(C)[C@H](NC(=O)[C@@H](N)CS)C(=O)N[C@H](C(=O)N1CCC[C@H]1C(=O)N[C@H](C(=O)N[C@@H](CCC(=O)NCCOCCOC[C@H]1O[C@@H](n2ccc(=O)[nH]c2=O)[C@H](O)[C@@H]1O)C(=O)N[C@H](C(=O)N[C@@H](C)C(N)=O)[C@@H](C)O)C(C)C)[C@@H](C)O (H-CVTPVE(X3)TA-NH2)

Further lines, the compound ahead of its results:

Compound	pIC50
CC(C)[C@H](NC(=O)[C@@H](N)CS)C(=O)N[C@H](C(=O)N1CCC[C@H]1C(=O)N[C@H](C(=O)N[C@@H](CCC(=O)NC[C@H]1O[C@@H](n2ccc(=O)[nH]c2=O)[C@H](O)[C@@H]1O)C(=O)N[C@H](C(=O)N[C@@H](C)C(N)=O)[C@@H](C)O)C(C)C)[C@@H](C)O (H-CVTPVE(X1)TA-NH2)	3.53
H-CVTPVATA-NH2	3.41

Target: T1, UDP-N-acetylglucosamine--peptide N-acetylglucosaminyltransferase 110 kDa subunit (Homo sapiens)
Experiment: Competitive inhibition of OGT (unknown origin) at 0.5 mM in presence of RBL_2_410_422 peptide by microarray analysis
Outline: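 Peptide microarray with immobilized RBL-2_410–422 as OGT acceptor; inhibitor peptide present at 0.5 mM, water in parallel control. O-GlcNAcylation followed in real time by FITC-labelled antibody binding to O-GlcNAcylated RBL-2_410–422.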

inhibition	Compound
Active	H-KENSPCVTPVATA-OH
